Source: ChEMBL document CHEMBL4118076, “Azide-alkyne cycloaddition towards 1H-1,2,3-triazole-tethered gatifloxacin and isatin conjugates: Design, synthesis and in vitro anti-mycobacterial evaluation” (Eur J Med Chem, 2017)
In brackets after ≈: the same amount, converted by molar mass.

Legend:
Format in all cases: functional
[1] = tested on: Mycobacterium tuberculosis; assay: Antimycobacterial activity against multidrug resistant Mycobacterium tuberculosis after 3 to 7 days by rapid direct susceptibility test
Summary of the method: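 Two-fold DMSO dilutions, 0.0125 to 200 μg/mL for H37Rv and 0.062 to 128 μg/mL for the MDR strain (resistant to INH, RIF and ethambutol), mixed with suspension containing 4×10^-3 mg cells. Sealed plates incubated at 37 °C in a wet box. Growth was read visually under high magnification at 3 days and again 7 days later. MIC is the lowest concentration giving complete growth inhibition.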

[2] = tested on: Mycobacterium tuberculosis; assay: Potency index, ratio of gatifloxacin MIC90 to compound MIC90 for multidrug resistant Mycobacterium tuberculosis
[3] = tested on: Mycobacterium tuberculosis; assay: Potency index, ratio of isoniazid MIC90 to compound MIC90 for multidrug resistant Mycobacterium tuberculosis
[4] = tested on: Mycobacterium tuberculosis; assay: Potency index, ratio of rifampicin MIC90 to compound MIC90 for multidrug resistant Mycobacterium tuberculosis
[5] = Resistance index, ratio of MIC90 for multidrug resistant Mycobacterium tuberculosis to MIC90 for Mycobacterium tuberculosis H37Rv

| SMILES | MIC90 [1] [µg/mL] | also measured |
| --- | --- | --- |
| COc1c(N2CCNC(C)C2)c(F)cc2c(=O)c(C(=O)O)cn(C3CC3)c12 (centres undefined) [GATIFLOXACIN] | 1 (≈ 2.66 µM) |  |
| CO/N=C1\C(=O)N(CCn2cc(CN3CCN(c4c(F)cc5c(=O)c(C(=O)O)cn(C6CC6)c5c4OC)CC3C)nn2)c2ccc(Cl)cc21 (centres undefined) | 0.25 (≈ 0.361 µM) | Ratio [2]: >=4 - 512; Ratio [3]: >=4 - 512; Ratio [4]: >=4 - 512 |
| CO/N=C1\C(=O)N(CCn2cc(CN3CCN(c4c(F)cc5c(=O)c(C(=O)O)cn(C6CC6)c5c4OC)CC3C)nn2)c2ccccc21 (centres undefined) | 1 (≈ 1.52 µM) |  |
| COc1c(N2CCN(Cc3cn(CCN4C(=O)C(=O)c5cc(Cl)ccc54)nn3)C(C)C2)c(F)cc2c(=O)c(C(=O)O)cn(C3CC3)c12 (centres undefined) | 0.5 (≈ 0.753 µM) |  |
| COc1c(N2CCN(Cc3cn(CCN4C(=O)/C(=N\O)c5cc(F)ccc54)nn3)C(C)C2)c(F)cc2c(=O)c(C(=O)O)cn(C3CC3)c12 (centres undefined) | 1 (≈ 1.51 µM) |  |
| COc1c(N2CCN(Cc3cn(CCN4C(=O)/C(=N\O)c5cc(C)ccc54)nn3)C(C)C2)c(F)cc2c(=O)c(C(=O)O)cn(C3CC3)c12 (centres undefined) | 8 (≈ 12.1 µM) |  |
| CO[C@H]1/C=C/O[C@@]2(C)Oc3c(C)c(O)c4c(O)c(c(/C=N/N5CCN(C)CC5)c(O)c4c3C2=O)NC(=O)/C(C)=C\C=C\[C@H](C)[C@H](O)[C@@H](C)[C@@H](O)[C@@H](C)[C@H](OC(C)=O)[C@@H]1C [RIFAMPIN] | 32 (≈ 38.9 µM) |  |
| COc1c(N2CCN(Cc3cn(CCN4C(=O)C(=O)c5cc(C)ccc54)nn3)C(C)C2)c(F)cc2c(=O)c(C(=O)O)cn(C3CC3)c12 (centres undefined) | 1 (≈ 1.55 µM) | Ratio [5]: < 1 |
| NNC(=O)c1ccncc1 [ISONIAZID] | > 128 |  |
| COc1c(N2CCN(Cc3cn(CCN4C(=O)/C(=N\O)c5ccccc54)nn3)C(C)C2)c(F)cc2c(=O)c(C(=O)O)cn(C3CC3)c12 (centres undefined) | 8 (≈ 12.4 µM) |  |
| COc1c(N2CCN(Cc3cn(CCN4C(=O)C(=O)c5cc(F)ccc54)nn3)C(C)C2)c(F)cc2c(=O)c(C(=O)O)cn(C3CC3)c12 (centres undefined) | 0.5 (≈ 0.772 µM) | Ratio [5]: < 1 |
| CO/N=C1\C(=O)N(CCn2cc(CN3CCN(c4c(F)cc5c(=O)c(C(=O)O)cn(C6CC6)c5c4OC)CC3C)nn2)c2ccc(C)cc21 (centres undefined) | 0.5 (≈ 0.743 µM) | Ratio [5]: < 1 |
| COc1c(N2CCN(Cc3cn(CCN4C(=O)/C(=N\O)c5cc(Cl)ccc54)nn3)C(C)C2)c(F)cc2c(=O)c(C(=O)O)cn(C3CC3)c12 (centres undefined) | 2 (≈ 2.95 µM) |  |
| CO/N=C1\C(=O)N(CCn2cc(CN3CCN(c4c(F)cc5c(=O)c(C(=O)O)cn(C6CC6)c5c4OC)CC3C)nn2)c2ccc(F)cc21 (centres undefined) | 0.25 (≈ 0.369 µM) | Ratio [2]: >=4 - 512; Ratio [3]: >=4 - 512; Ratio [4]: >=4 - 512 |
| COc1c(N2CCN(Cc3cn(CCN4C(=O)C(=O)c5ccccc54)nn3)C(C)C2)c(F)cc2c(=O)c(C(=O)O)cn(C3CC3)c12 (centres undefined) | 4 (≈ 6.35 µM) |  |
